# HNF4A DNA FP – change in binding of human HNF4 alpha to DNA; P41235; HNF4a-FITC DNA binding, fluorescence polarization, 1 h; AID 1224865; 360,000 compounds, 0.3% hits; activity change, % at 10 µM; in the data active = activity change above about 30%, passing the limit was not always enough
# Rpn11 block – Rpn11 (human) deubiquitinase inhibition; calls only at 20 µM; O00487; 360,000 compounds, 0.59% hits; human 26S proteasome, Ub4-pepOG fluorescence polarization; 20S core pre-blocked with epoxomicin; AID 588493;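 active = inhibition at 20 µM, scaled to each plate's controls, above about 33%, limit read from the data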
# SUMO HTRF inh – SUMOylation inhibition | HTRF SUMOylation assay, SAE1/SAE2 + UBC9, in vitro | 290,000 compounds, 0.36% hits | AID 2006 | inhibition, % at 35 µM; in the data active = inhibition above about 50%, passing the limit was not always enough
# Target sequence (P63279 whole entry, looked up): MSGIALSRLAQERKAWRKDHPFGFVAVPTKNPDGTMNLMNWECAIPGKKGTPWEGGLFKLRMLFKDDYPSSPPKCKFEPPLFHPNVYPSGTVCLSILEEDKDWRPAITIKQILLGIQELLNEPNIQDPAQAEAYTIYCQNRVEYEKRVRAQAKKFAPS
# CSN inh – blocks human CSN-mediated cullin deneddylation; Q92905; Purified CSN, SCF-Nedd8-OG deneddylation, fluorescence polarization; inhibition, % at 12.5 µM; 360,000 compounds, 0.38% hits; AID 651999;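 active = pattern-corrected inhibition above about 35%, with an unprinted fluorescence ratio check between 0.5 and 1.5, limit read from the data, passing the limit was not always enough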;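 also: 0% = enzyme with substrate and 100% = substrate without enzyme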
#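 assay system = purified human Csn5 enzyme expressed in HEK293T cells | amount = 0.24 nM enzyme | buffer or medium = Tris/NaCl/DTT buffer, pH 7.5 | reagent = 10 nM SCFSkp2-Nedd8OG | compound = one concentration, 12.5 µM, 0.25% DMSO | times = 90 min reaction at room temperature | signal = FP | read-out basis = % inhibition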
# TPT1 inh – inhibitors of Candida albicans tRNA 2'-phosphotransferase TPT1; inhibition, % at 5 µM; AID 1962; 300,000 compounds, 0.81% hits; recombinant caTPT1, FP RNA substrate dephosphorylation;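 active = inhibition above the mean of all tested compounds plus 3 SD, set per screening campaign, cut at about 24% in these data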;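 also: plate controls were DMSO alone for no effect and ferristatin control at 100 nM for full effect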
# SENP1 inh – SENP1 (human) catalytic domain inhibition; inhibition, % at 10 µM; recombinant SENP1 catalytic domain, CyPet-SUMO1-YPet FRET cleavage; 360,000 compounds, 0.21% hits; Q9P0U3;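 active = inhibition at least 30% at 10 µM, raw YFP signal under a set limit, fluorescence ratio 0.5 to 1.5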;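 also: 0% = enzyme with DMSO and 100% = no enzyme wells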
# Target sequence (Q9P0U3 419-644 limits assumed): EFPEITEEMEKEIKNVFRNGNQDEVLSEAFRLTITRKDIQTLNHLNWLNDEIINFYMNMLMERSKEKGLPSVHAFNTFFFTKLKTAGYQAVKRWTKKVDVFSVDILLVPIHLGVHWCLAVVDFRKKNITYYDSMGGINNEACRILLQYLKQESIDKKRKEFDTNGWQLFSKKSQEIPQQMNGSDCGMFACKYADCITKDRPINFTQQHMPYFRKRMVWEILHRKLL
#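 System: Recombinant human SENP1 catalytic domain, His6-tagged | Incubation: Enzyme reaction for 50 min at room temperature, dark | Medium: Tris pH 8 with BME, BSA, NP40 and catalase | Also added: 25 nM SUMO1 FRET substrate | Compound: 10 µM single point, 0.5% DMSO | Measured by: FRET fluorescence in CFP and YFP emission channels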
# caTPT1 confirm – TPT1 (C. albicans) inhibition, confirmation. inhibition, % at 5 µM. shares compounds with TPT1 inh. 2,400 compounds, 74% hits. recombinant caTPT1, fluorescence polarization, RNase T1 coupled;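 active = inhibition above the primary screen limit, the mean inhibition of all tested compounds plus 3 SD, cut at about 25% in these data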
# RNase T1 counter – RNase T1 inhibition in TPT1 counter-screen; RNase T1 cleavage, fluorescence polarization, 1536-well; inhibition, % at 5 µM; shares compounds with TPT1 inh; 2,400 compounds, 83% hits;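 active = inhibition above the solvent-only control well mean plus 3 SD, limit set per screening run, cut at about 23% in these data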;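 also: plate controls were DMSO wells with enzyme for no effect and wells without RNase T1 for full effect; inhibitors block cleavage so intact labeled substrate keeps polarization high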
# Target sequence (P00651 whole entry, looked up): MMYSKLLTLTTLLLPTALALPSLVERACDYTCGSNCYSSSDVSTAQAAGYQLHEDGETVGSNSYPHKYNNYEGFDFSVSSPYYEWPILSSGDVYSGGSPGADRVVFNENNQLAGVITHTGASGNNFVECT
# Numbers without * were called inactive; i = inactive; . = not tested or not shown. Hits are enriched below; roughly 1.8% of the tested compounds scored in any of these assays.
SMILES,HNF4A DNA FP,Rpn11 block,SUMO HTRF inh,CSN inh,TPT1 inh,SENP1 inh,caTPT1 confirm,RNase T1 counter
O=[N+]([O-])c1cccc(/C=C/c2nc(C=Nc3ccc4ccccc4c3)c(O)o2)c1,4,i,16,5,33*,2,20,28*
CNc1ccc(Br)cc(C(=O)/C=C/c2cc(OC)ccc2OC)c1=O,-4,i,39,16,66*,-5,63*,76*
COc1cc(S(=O)(=O)Nc2ccccc2)ccc1N=Cc1c(C)[nH]n(-c2ccc(C)cc2)c1=O,.,.,-14,.,-2,.,.,.
Cc1cccc(CSCCNC(=O)c2ccc(CN3CCOCC3)cc2)c1,4,i,1,-1,-4,1,.,.
COc1ccc2ccccc2c1/C=N/N1C(=O)CSC1=S,-119,i,6,3,27*,-2,9,12
CC1=NN(C(N)=S)C(=O)C1N=Nc1ccccc1C(=O)O (stereo not given),-2,i,6,-3,-7,1,.,.
O=C(CCN1C(=O)/C(=C/c2cccs2)SC1=S)N1CCCCC1,10,i,14,8,33*,6,34*,46*
COC(=O)C1(C)NC(c2ccccc2F)C2C(=O)N(c3ccccc3)C(=O)C21 (stereo not given),2,i,-10,-2,1,-2,.,.
CC(=O)NN1C(=O)/C(=C\c2ccc(C)cc2)SC1=S,3,i,10,-1,-1,2,.,.
Cc1cccc(N(CC(=O)N/N=C/c2ccc(OCC(=O)NCc3ccco3)cc2)S(C)(=O)=O)c1C,1,i,7,-4,-3,5,.,.
Oc1c(Br)cc(/C=N/n2c(-c3ccccc3)n[nH]c2=S)c(Br)c1O,.,.,55*,.,-2,.,.,.
COc1cc(C(=O)N/N=C/c2sc(=O)n(-c3ccccc3)c2Cl)cc(OC)c1OC,11,i,7,2,8,-8,.,.
O=C(N/N=C/c1cc(Br)cc(Br)c1O)c1cccc(N2CCCC2=O)c1,8,.,-30,0,54*,-27,68*,73*
CCC1([N+](=O)[O-])COC(c2ccc(OC)cc2)OC1 (stereo not given),-4,i,.,1,.,-1,.,.
O=c1cc(C(F)(F)F)nc(-n2[nH]c3c(c2=O)CCCC3)[nH]1,4,i,-24,3,33*,6,16,28*
CC1CCc2nc(/C(C#N)=C/c3cccnc3)sc2C1 (stereo not given),4,i,29,0,-4,-53,.,.
Cc1ccc(S(=O)(=O)N(c2nc(N(C)C)nc(N(C)C)n2)n2cnnc2)cc1,-1,i,-5,-3,29*,3,7,12
COc1ccc(CN(C)CC(=O)NC(C)c2ccccc2)c(OC)c1 (stereo not given),3,i,14,3,99*,0,8,10
C(=N\NC1=Nc2cccc3cccc1c23)/c1ccccc1,26,i,-18,6,26*,-20,42*,58*
Cc1nc2ccccc2n1/N=C/c1ccc([N+](=O)[O-])s1,0,.,11,0,28*,4,36*,59*
NC(=O)C(c1ccc(Br)cc1)c1ccc(C(=O)c2ccccc2)cc1 (stereo not given),-1,i,-43,4,0,-1,.,.
CCOC(=O)C1CCCN(CC(O)COCc2ccc3c(c2)OCO3)C1 (stereo not given),-1,i,-7,2,-3,0,.,.
O=[N+]([O-])c1cccc(CP(=O)(c2ccccc2)c2ccccc2)c1,3,i,.,-1,.,1,.,.
O=C(O)c1ccc(CSc2nc3ccccc3c(=O)n2-c2ccccc2)cc1,-5,i,-9,-2,-7,3,.,.
CN1C/C(=C\c2ccc(N3CCOCC3)cc2)C(=O)/C(=C/c2ccc(N3CCOCC3)cc2)C1,6,.,2,13,63*,14,89*,94*
SMILES,HNF4A DNA FP,Rpn11 block,SUMO HTRF inh,CSN inh,TPT1 inh,SENP1 inh,caTPT1 confirm,RNase T1 counter
COC(=O)CN1C(=O)N/C(=C/c2cc3c(cc2OC)OCO3)C1=O,1,i,-5,-2,5,-92,.,.
CCOc1ccc2nc(N3C(=O)/C(=C/c4ccccc4)NC3=S)sc2c1,-1,.,-39,19,26*,17,35*,45*
N#CC1=C(N)SC(N)=C(C#N)C1c1cccc(O)c1,91,.,24,118,100*,-22,108*,112*
CCOC(=O)c1c(NC(C)=O)sc2c1CCN(Cc1ccccc1)C2,3,i,-12,6,1,-105,.,.
CC1=C(C(=O)N(C)C)CC(CC(=O)NC(c2ccccc2)c2ccccc2)C(=O)N1Cc1ccc(C(C)(C)C)cc1 (stereo not given),-6,i,.,4,.,2,.,.
Cc1cc(OC(C)C(=O)N2CCN(c3ccccc3)CC2)c2c(C)c(C)c(=O)oc2c1 (stereo not given),3,i,2,7,29*,1,1,3
Cc1cccn2c(=O)c3cc(S(=O)(=O)c4ccc(F)cc4)c(=N)n(Cc4ccco4)c3nc12,-4,i,73,10,8,-37,.,.
CC[n+]1c(/C=C/Nc2ccccc2)oc2ccccc21,29,i,26,17,38*,-17,52*,64*
Cc1ccc(C2NC(=O)c3c(sc4c3CCN(C)C4)N2)o1 (stereo not given),-10,i,6,23,0,-27,.,.
COc1cccc(/C=C2/CN(C)CC3=C2OC(N)=C(C#N)C3c2cccc(OC)c2)c1 (stereo not given),10,i,8,12,40*,-32,25*,34*
CCCCC(CCCC)=N/N=C/c1c(O)n(CC)c2cc(C3=NNC(=O)CC3)ccc12,20,.,27,-3,34*,-19,17,22*
CCOC(=O)/C=c1\s/c(=C\c2ccc3c(c2)OCCO3)c(=O)n1CC(=O)NCC1CCCO1 (stereo not given),9,i,40,8,22,-63,.,.
CCOC(=O)c1sc(N/N=C/c2ccccc2)nc1C,0,i,11,-4,0,-17,.,.
Cc1ccc2c(CSc3nc4ccccc4c(=O)n3CCCO)cc(=O)oc2c1C,3,i,-37,4,32*,3,5,9
COC(=O)C1=C(C)NC(=O)CC1c1ccc(F)c(Br)c1 (stereo not given),0,i,23,4,-1,-3,.,.
Cc1ccc(OS(=O)(=O)c2cn(C)c(=O)n(C)c2=O)cc1C,2,i,-5,5,-2,2,.,.
C=CCN1C(=O)[C@@H]2Cc3c([nH]c4ccccc34)C(c3ccc(O)cc3)N2C1=S (stereo not given in full),46*,.,-4,31,78*,-11,62*,73*

# Source: PubChem
